Measured values collected from several papers.
Protocols differ between the studies behind these lines.
Target: Ephrin type-B receptor 2 (EPHB2, Homo sapiens, UniProt P29323)
Sequence (P29323 19-1055, as in one of the studies): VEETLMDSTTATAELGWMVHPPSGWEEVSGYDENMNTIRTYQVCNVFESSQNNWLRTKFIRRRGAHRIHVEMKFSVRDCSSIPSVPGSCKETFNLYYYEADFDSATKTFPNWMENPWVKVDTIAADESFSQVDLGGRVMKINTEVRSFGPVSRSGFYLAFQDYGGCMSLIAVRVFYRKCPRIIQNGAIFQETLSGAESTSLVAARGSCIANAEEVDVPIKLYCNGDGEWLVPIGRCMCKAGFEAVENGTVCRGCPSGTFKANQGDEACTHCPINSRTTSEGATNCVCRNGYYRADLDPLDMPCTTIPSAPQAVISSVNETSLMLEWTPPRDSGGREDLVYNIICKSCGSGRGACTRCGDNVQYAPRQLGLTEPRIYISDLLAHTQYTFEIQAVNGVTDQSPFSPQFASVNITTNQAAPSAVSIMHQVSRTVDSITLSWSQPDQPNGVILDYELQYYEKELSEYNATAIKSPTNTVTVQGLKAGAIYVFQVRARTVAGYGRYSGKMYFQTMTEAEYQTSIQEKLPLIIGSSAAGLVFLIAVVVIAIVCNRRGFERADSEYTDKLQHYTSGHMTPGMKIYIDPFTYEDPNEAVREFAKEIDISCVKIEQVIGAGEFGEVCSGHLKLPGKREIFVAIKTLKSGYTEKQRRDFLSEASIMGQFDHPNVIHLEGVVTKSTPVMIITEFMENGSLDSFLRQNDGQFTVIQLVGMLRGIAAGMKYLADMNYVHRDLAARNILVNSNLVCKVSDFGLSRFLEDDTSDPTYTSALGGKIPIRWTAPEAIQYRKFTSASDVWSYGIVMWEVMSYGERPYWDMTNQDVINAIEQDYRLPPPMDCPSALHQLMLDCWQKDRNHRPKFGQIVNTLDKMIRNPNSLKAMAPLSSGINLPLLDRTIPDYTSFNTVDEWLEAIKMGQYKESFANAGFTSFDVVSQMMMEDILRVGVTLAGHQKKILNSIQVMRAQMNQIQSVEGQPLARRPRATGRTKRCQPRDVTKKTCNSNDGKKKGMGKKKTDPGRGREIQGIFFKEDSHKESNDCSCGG

CC(C)S(=O)(=O)c1ccc2nccc(Nc3ccc4sc(C5CCCC5)nc4c3)c2c1
activity vs control (enzyme activity; inhibitor; 1 µM): 109%

C1=C/COCc2cc(ccc2OCCN2CCCC2)Nc2nccc(n2)-c2cccc(c2)COC/1
remaining binding (binding; 0.1 µM): 88%

CC#CC(=O)N1CCC[C@H]1c1nc(-c2ccc(C(=O)Nc3ccccn3)cc2)c2c(N)nccn12
inhibition (enzyme activity; inhibitor; 1 µM): 6%

C[C@H]1CC[C@H](n2c3cnccc3c3cnc(Nc4ccc5c(n4)CCN(C(=O)CO)C5)nc32)CC1
remaining binding (cell-free assay; competition with immobilised ligand; 1 µM): 100%

CO[C@@H]1[C@H](N(C)C(=O)c2ccccc2)C[C@H]2O[C@]1(C)n1c3ccccc3c3c4c(c5c6ccccc6n2c5c31)C(=O)NC4
inhibition (enzyme activity; inhibitor; 1 µM): 0%

Cc1ccc(NC(=O)c2ccnc(C(F)(F)F)c2)cc1-c1cc(OCCO)nc(N2CCOCC2)c1
remaining binding (binding; competition with immobilised ligand; 1 µM): 85%

CCCCC(=O)Nc1ccc(-c2ccc3ncn(CCC)c(=O)c3c2)cn1
remaining binding (binding; competition with immobilised ligand; 0.5 µM): 100%

Cc1cc(O)c(-c2ccc([C@@H](C)CN(C)C)cc2)c2c1[nH]c(=O)c1sccc12
inhibition (cell-free assay; inhibitor; 0.1 µM): 0.144%
